For 16 compounds, ΔTm results are on record in ChEMBL document CHEMBL1944596, “7,8-dichloro-1-oxo-β-carbolines as a versatile scaffold for the development of potent and selective kinase inhibitors with unusual binding modes” (J Med Chem, 2012).

Structures are written as SMILES.

The target of assay [1] is Dual specificity protein kinase CLK1 (Homo sapiens) (UniProt P49759). As to the kind of experiment: Binding affinity to CLK1 assessed as change in thermal denaturation at 10 uM by thermal stability shift assay. Put shortly: (§1)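 Each compound was screened across a kinase panel by thermal stability shift assay. The read-out was the shift in protein melting temperature (ΔTm, in °C) relative to the unliganded kinase. A ΔTm of 4.0 °C served as the hit cutoff.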

The target of assay [2] is T1, Cyclin-G-associated kinase (Homo sapiens) (UniProt O14976).
T1 sequence (whole entry): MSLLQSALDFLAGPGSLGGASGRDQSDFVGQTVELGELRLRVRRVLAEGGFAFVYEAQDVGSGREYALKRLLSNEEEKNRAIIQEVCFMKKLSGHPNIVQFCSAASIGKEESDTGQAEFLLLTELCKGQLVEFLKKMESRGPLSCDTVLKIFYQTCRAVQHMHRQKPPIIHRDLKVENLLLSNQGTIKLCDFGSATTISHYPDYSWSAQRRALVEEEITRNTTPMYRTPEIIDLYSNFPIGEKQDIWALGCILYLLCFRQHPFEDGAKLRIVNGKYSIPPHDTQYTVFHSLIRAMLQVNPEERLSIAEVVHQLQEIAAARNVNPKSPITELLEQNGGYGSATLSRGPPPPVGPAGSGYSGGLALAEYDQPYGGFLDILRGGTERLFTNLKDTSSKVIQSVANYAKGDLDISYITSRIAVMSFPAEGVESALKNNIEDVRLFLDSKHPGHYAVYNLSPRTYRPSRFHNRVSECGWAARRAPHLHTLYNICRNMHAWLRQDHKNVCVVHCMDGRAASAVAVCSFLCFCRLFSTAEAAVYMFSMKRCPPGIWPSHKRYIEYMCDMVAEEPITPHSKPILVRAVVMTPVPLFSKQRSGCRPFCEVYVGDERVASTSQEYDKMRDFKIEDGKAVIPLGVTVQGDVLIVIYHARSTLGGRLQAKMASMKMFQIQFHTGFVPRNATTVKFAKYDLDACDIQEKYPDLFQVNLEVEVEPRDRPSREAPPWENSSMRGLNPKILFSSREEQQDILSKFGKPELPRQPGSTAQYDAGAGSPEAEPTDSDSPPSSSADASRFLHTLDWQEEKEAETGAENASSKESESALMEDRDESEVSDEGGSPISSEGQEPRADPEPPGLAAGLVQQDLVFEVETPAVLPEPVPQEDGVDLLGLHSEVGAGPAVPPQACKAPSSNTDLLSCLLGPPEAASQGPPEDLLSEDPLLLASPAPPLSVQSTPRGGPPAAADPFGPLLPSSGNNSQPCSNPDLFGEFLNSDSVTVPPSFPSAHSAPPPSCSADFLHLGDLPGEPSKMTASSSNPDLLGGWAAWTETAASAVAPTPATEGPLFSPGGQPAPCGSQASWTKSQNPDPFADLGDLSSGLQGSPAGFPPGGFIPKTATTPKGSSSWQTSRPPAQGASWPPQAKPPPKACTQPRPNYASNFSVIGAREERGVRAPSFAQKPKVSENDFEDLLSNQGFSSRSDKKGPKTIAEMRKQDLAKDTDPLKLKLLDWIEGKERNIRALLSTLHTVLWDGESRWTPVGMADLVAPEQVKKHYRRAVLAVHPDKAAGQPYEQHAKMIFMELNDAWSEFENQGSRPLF
As to the kind of experiment: Binding affinity to GAK assessed as change in thermal denaturation at 10 uM by thermal stability shift assay. Put shortly:
as §1

Assay [3] addresses Tyrosine-protein kinase Fes/Fps (Homo sapiens) (UniProt P07332). Nature of the assay: Binding affinity to FES assessed as change in thermal denaturation at 10 uM by thermal stability shift assay. Put shortly: as §1
The target in assay [4] is T2, Dual specificity tyrosine-phosphorylation-regulated kinase 2 (Homo sapiens) (UniProt Q92630).
T2 sequence (whole entry): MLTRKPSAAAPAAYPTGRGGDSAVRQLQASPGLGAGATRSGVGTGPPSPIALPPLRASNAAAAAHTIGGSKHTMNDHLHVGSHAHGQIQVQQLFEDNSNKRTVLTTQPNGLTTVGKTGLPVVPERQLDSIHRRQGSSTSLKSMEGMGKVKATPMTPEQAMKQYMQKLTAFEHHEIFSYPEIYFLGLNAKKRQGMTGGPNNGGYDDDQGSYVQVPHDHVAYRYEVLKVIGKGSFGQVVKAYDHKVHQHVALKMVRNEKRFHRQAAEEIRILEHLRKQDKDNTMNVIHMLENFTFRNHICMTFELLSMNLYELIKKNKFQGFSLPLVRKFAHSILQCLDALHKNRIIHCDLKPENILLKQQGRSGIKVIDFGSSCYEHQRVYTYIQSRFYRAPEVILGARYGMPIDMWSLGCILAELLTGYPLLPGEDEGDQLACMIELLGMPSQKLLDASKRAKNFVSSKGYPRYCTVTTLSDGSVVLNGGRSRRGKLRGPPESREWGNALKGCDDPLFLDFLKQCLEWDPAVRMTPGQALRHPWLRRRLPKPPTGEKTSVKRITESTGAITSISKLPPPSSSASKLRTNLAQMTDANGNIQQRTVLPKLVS
As to the kind of experiment: Binding affinity to DYRK2 assessed as change in thermal denaturation at 10 uM by thermal stability shift assay. Put shortly:
as §1

The target of assay [5] is T3, cAMP-dependent protein kinase catalytic subunit PRKX (Homo sapiens) (UniProt P51817).
T3 sequence (whole entry): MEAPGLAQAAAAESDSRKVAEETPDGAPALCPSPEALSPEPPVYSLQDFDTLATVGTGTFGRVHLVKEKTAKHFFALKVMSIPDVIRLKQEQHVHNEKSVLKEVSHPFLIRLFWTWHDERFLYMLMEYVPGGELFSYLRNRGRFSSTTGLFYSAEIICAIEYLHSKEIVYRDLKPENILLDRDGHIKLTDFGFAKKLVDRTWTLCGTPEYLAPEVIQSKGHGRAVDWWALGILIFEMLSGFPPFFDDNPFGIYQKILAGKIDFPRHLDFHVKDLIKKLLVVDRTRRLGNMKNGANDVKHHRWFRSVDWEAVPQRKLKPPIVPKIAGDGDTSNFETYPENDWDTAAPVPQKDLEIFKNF
As to the kind of experiment: Binding affinity to PRKX assessed as change in thermal denaturation at 10 uM by thermal stability shift assay. Put shortly:
as §1

In assay [6] the target is T4, Serine/threonine-protein kinase 17B (Homo sapiens) (UniProt O94768).
T4 sequence (whole entry): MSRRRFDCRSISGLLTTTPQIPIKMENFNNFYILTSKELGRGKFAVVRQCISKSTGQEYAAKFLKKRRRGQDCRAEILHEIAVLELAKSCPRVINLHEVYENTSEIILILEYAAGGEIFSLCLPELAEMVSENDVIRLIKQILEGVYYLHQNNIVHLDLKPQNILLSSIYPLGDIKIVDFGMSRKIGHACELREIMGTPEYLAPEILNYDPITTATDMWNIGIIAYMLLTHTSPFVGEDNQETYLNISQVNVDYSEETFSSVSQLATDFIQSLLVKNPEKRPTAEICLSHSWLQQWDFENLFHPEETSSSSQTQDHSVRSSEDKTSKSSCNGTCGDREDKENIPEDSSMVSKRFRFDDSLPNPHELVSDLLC
As to the kind of experiment: Binding affinity to DRAK2 assessed as change in thermal denaturation at 10 uM by thermal stability shift assay. Put shortly:
as §1

Dual specificity protein kinase CLK1 (Homo sapiens), sequence (P49759 whole entry, looked up): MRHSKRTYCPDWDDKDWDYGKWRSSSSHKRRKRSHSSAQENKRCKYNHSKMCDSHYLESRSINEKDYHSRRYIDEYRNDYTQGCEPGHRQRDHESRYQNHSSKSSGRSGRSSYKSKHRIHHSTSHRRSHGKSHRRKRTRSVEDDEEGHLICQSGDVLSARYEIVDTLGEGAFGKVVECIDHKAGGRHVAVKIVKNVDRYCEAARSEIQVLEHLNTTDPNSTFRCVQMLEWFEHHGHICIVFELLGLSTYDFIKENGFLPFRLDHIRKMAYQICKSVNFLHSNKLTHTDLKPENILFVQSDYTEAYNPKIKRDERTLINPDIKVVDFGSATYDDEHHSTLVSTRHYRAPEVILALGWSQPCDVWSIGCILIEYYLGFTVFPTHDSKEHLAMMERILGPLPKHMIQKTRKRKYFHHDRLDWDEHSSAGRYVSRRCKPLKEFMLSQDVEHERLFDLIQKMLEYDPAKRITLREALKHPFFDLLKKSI
Tyrosine-protein kinase Fes/Fps (Homo sapiens), sequence (P07332 whole entry): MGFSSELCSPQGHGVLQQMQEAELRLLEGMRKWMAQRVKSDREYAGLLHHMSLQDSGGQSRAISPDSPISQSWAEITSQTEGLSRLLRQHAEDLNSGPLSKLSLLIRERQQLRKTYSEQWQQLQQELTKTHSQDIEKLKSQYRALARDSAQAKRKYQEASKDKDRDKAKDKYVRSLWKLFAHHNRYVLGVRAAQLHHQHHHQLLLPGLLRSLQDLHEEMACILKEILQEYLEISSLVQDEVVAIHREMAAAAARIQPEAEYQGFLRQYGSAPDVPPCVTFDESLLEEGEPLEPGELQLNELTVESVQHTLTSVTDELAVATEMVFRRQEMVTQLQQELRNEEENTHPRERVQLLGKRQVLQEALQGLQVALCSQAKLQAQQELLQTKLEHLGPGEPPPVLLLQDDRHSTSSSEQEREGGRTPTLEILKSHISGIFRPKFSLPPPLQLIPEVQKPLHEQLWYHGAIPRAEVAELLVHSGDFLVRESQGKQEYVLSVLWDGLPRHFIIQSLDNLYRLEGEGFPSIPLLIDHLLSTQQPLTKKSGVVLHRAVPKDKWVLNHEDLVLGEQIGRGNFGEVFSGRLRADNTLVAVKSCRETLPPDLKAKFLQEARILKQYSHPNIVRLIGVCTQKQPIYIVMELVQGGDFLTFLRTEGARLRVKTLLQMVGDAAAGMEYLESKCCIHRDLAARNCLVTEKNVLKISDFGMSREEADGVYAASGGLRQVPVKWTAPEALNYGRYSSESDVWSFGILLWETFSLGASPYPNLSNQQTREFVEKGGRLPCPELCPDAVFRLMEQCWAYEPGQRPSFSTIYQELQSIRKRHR

`N#CC1c2c([nH]c3c(Cl)c(Cl)ccc23)C(=O)NC12CCCCC2` (racemic): the ΔTm was 5.4 °C in assay [1]; 2.8 °C in assay [2]; -0.4 °C in assay [3]; 1.4 °C in assay [4]; 1 °C in assay [5]; 2.3 °C in assay [6].

`Cn1c2c(c3ccc(Cl)c(Cl)c31)C(C#N)C1(CCN(C(=O)OC(C)(C)C)CC1)NC2=O` (racemic): the ΔTm is 0.5 °C in assay [1]; -0.2 °C in assay [2]; 0.4 °C in assay [3]; 0.3 °C in assay [4]; 0.3 °C in assay [5]; 0 °C in assay [6].

On to `CCC1(CC)NC(=O)c2c(c3ccc(Cl)c(Cl)c3n2C)C1C#N` (stereo unspecified), for which the ΔTm in assay [1] was found to be 3.5 °C; in assay [2], 1.2 °C; in assay [3], 0 °C; in assay [4], 0.6 °C; in assay [5], 0.8 °C; in assay [6], 2.9 °C.

`Cn1c2c(c3ccccc31)C(C#N)C(C)(C)NC2=O` (stereo unspecified): the ΔTm in assay [1] was found to be 2.4 °C; in assay [2], 0 °C; in assay [3], 0 °C; in assay [4], 0.5 °C; in assay [5] it was 0.5 °C; in assay [6], 0.3 °C.

As to `CN1CCC2(CC1)NC(=O)c1c(c3ccc(Cl)c(Cl)c3n1C)C2C#N` (racemic), the ΔTm in assay [1] was found to be 5.7 °C; in assay [2], 0.8 °C; in assay [3], 0.5 °C; in assay [4], 1.3 °C; in assay [5] it was 3.3 °C; in assay [6], 1.2 °C.

With `Cn1c2c(Cl)c(Cl)ccc2c2cc[nH]c(=O)c21`, the shift in melting temperature (ΔTm) in assay [1] was found to be 4.6 °C; in assay [2] it was 3.3 °C; in assay [3], 0.1 °C; in assay [4], 4.1 °C; in assay [5] it was 0.3 °C; in assay [6], 3.6 °C.

Consider `CC(=O)NCC1c2c(n(C)c3c(Cl)c(Cl)ccc23)C(=O)NC1(C)C` (racemic), for which the ΔTm in assay [1] amounted to 2.6 °C; in assay [2], 0.5 °C; in assay [3], 0.4 °C; in assay [4], 0.9 °C; in assay [5] it was 0.7 °C; in assay [6], 1.6 °C.

Consider `Cn1c2c(c3ccc(Cl)c(Cl)c31)C(C#N)C1(CCOCC1)NC2=O` (stereo unspecified), for which the ΔTm in assay [1] was found to be 4.6 °C; in assay [2], 1.3 °C; in assay [3] it was 0 °C; in assay [4] it was 1 °C; in assay [5], 1.4 °C; in assay [6], 1.7 °C.

In the case of `CC1(C)NC(=O)c2[nH]c3c(Cl)c(Cl)ccc3c2C1C#N` (stereo unspecified), the ΔTm in assay [1] is 5.3 °C; in assay [2], 2.5 °C; in assay [3], -0.2 °C; in assay [4], 1.3 °C; in assay [5], 1.2 °C; in assay [6], 2.1 °C.

`Cn1c2c(c3ccc(Cl)c(Cl)c31)C(C#N)C1(CCCC1)NC2=O` (stereo unspecified): the ΔTm in assay [1] came out at 4.8 °C; in assay [2], 1.2 °C; in assay [3], 0 °C; in assay [4], 0.7 °C; in assay [5] it was 0.7 °C; in assay [6], 2.6 °C.

Turning to `CCN1CCC2(CC1)NC(=O)c1c(c3ccc(Cl)c(Cl)c3n1C)C2C#N` (racemic), the ΔTm was 4 °C in assay [1]; 0.9 °C in assay [2]; 0.7 °C in assay [3]; 0.9 °C in assay [4]; 3.1 °C in assay [5]; 1.1 °C in assay [6].

As to `Cn1c2c(c3ccc(Cl)c(Cl)c31)C(C#N)C(C)(C)NC2=O` (stereo unspecified), the ΔTm in assay [1] was 6.4 °C; in assay [2] it was 2.8 °C; in assay [3] it was -0.3 °C; in assay [4] it was 2 °C; in assay [5], 2.8 °C; in assay [6], 4.8 °C.

For the compound `Cn1c2c(Cl)c(Cl)ccc2c2cn[nH]c(=O)c21`, the ΔTm in assay [1] is 3.9 °C; in assay [2] it was 1.6 °C; in assay [3] it was 0.2 °C; in assay [4], 1.6 °C; in assay [5], 0.3 °C; in assay [6] it was 2.2 °C.

With `Cn1c2c(c3ccc(Cl)c(Cl)c31)C(C#N)C1(CCNCC1)NC2=O` (racemic), the ΔTm in assay [1] stood at 7 °C; in assay [2] it was 1.4 °C; in assay [3] it was 4 °C; in assay [4] it was 3.6 °C; in assay [5], 5.8 °C; in assay [6], 3.4 °C.

With `Cn1c2c(c3ccc(Cl)c(Cl)c31)C(CN)C(C)(C)NC2=O` (racemic), the ΔTm in assay [1] turned out to be 5.1 °C; in assay [2], 0.7 °C; in assay [3], 0.3 °C; in assay [4], 0.2 °C; in assay [5], 3.3 °C; in assay [6] it was 6.4 °C.

On to `Cn1c2c(Cl)c(Cl)ccc2c2cc(N)[nH]c(=O)c21`, for which the ΔTm came out at 5.9 °C in assay [1]; 4.3 °C in assay [2]; 0.4 °C in assay [3]; 2.4 °C in assay [4]; 0.8 °C in assay [5]; 3 °C in assay [6].

The ΔTm is the change in melting temperature against a reference sample.
